Screening data deposited in PubChem by The Scripps Research Institute Molecular Screening Center.
In the library only some 3.9% were active in any assay of this set; here they are far more common.
OX1R antag-1 = blocks the human orexin 1 receptor | O43613 | CHO/OX1R cells, Fluo-8 calcium fluorescence, orexin A | inhibition, % at 5 µM | 330,000 tested, 0.43% active | AID 434989;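 active means inhibition above its plate's threshold, mean inhibition of all tested compounds on the plate plus 3 SD, cut at about 37% in these data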
Target sequence (O43613 whole entry, looked up): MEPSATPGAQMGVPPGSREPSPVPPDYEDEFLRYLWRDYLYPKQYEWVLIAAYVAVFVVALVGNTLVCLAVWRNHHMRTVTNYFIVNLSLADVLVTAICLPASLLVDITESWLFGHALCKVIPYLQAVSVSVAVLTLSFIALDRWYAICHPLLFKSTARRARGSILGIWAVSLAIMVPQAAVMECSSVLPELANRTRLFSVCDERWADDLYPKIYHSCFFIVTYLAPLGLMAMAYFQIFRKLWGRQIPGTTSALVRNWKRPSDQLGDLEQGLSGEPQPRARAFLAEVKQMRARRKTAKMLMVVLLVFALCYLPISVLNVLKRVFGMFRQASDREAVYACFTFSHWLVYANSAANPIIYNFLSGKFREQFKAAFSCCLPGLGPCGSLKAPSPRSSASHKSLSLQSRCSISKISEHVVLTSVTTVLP
OX1R antag-2 = blocks the human orexin 1 receptor; inhibition, % at 6.6 µM; OX1R-expressing cells, FRET antagonist read-out; O43613; 330,000 tested, 1.8% active; AID 485270; in the data active means inhibition mostly above about 38%, no sharp cut-off; inactive means mostly below about 40%
TAAR1 antagonist = human TAAR1 antagonism; Q96RJ0; CHO RD-HGA16 TAAR1, Fluo-8 calcium fluorescence, antagonist; inhibition, % at 3 µM; 360,000 tested, 1.5% active;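 active means inhibition above a per-plate cutoff, the mean inhibition of test compounds on that plate plus 3 SD, cut at about 49% in these data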
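Material: RD-HGA16 CHO cells with stable hTAAR1 and Gα16; Dosing: single nominal final test compound concentration of 3 µM; Schedule: seeding 17-24 h prior, 75-min 37 °C, 30-min RT dye loading; Detection: kinetic Fluo-8 calcium fluorescence measurement; Measure: % inhibition from peak post-agonist over basal fluorescence ratio; Benchmarks: vehicle and agonist controls.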
TAAR1 agonist = agonists of human TAAR1; activation, % at 3 µM; 360,000 tested, 0.99% active; CHO RD-HGA16 TAAR1, Fluo-8 calcium fluorescence; vehicle wells 0%, saturating PEA agonist 100%; AID 624467;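 active means activation above the mean activation of all test compounds in the run plus 3 SD, cut at about 38% in these data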
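Signal – calcium-sensitive Fluo-8 signal, excitation 470-495, emission 515-575 nm · System – RD-HGA16 (CHO) cells co-expressing Gα16 and hTAAR1 · Incubation – 17-24 h seeding, 75 min 37 °C dye, 30 min RT · Compound dosing – 3 µM single concentration · Repeats – no replicates (n 1)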
CHO parental Ca = counter-screen: ATP calcium response change in parental CHO cells; parental CHO-K1, ATP-induced calcium, Fluo-8 fluorescence; inhibition, % at 5.6 µM; 330,000 tested, 0.63% active; AID 463079;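 active means inhibition above that plate's mean sample inhibition plus 3 SD, cut at about 26% in these data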
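Test system: untransfected parental CHO cell line. Compound: one dose, 5.6 µM nominal. Detection: intracellular calcium via Fluo-8 no-wash fluorescent dye. Measure: % inhibition. Benchmarks: ATP-challenged DMSO wells low, unchallenged DMSO wells high.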
Large screens that a line does not name were inactive.

CCOC(=O)c1c(CSC(=N)N)n(C)c2cc(Br)c(OC(C)=O)cc12	none
Cc1ccc(NC(=O)C2(C)CCN2Cc2ccccc2OC(F)F)cc1 (centres undefined)	none (no result: OX1R antag-1, OX1R antag-2, CHO parental Ca)
O=C(Nc1ccccc1Cl)C1CCCN(S(=O)(=O)c2ccc(F)cc2)C1 (centres undefined)	none
O=C(Nc1ccn(Cc2ccccc2F)n1)c1ccc(COc2ccccc2Cl)cc1	TAAR1 antagonist 55
C/C(=N\NC(=O)CN1CCN(Cc2ccccc2)CC1)c1ccncc1	none
COC(=O)CC1C(=O)NCCN1C(=O)c1cc([N+](=O)[O-])ccc1Cl (centres undefined)	none
CC1(O)C(c2ccccc2)=Nc2ccccc21 (centres undefined)	none (no result: OX1R antag-1, OX1R antag-2, CHO parental Ca)
COc1cccc(-c2sc3ccc(OC)cc3c2-c2cnc(N3CCOCC3)nc2)c1	none (no result: OX1R antag-1, OX1R antag-2, CHO parental Ca)
CCOC(=O)C1CCCN(C(=O)c2cc3nc(-c4cccc(OC)c4)cc(C(F)(F)F)n3n2)C1 (centres undefined)	TAAR1 antagonist 62.9
OC1(c2ccc(Cl)cc2)CCN(Cc2cn[nH]c2-c2ccc(F)cc2)CC1	TAAR1 agonist 41
CCOC(=O)[C@]12CCCC=C1N(Cc1ccco1)C(=O)[C@H](CC(=O)NCCC(C)C)C2	none (no result: OX1R antag-1, OX1R antag-2, CHO parental Ca)
Cc1nn(-c2ccccc2)c(Cl)c1CN(C(=O)CCl)c1ccc(Cl)cc1	TAAR1 antagonist 60
CC(=O)Nc1ccc(S(=O)(=O)NCC2CCN(C(=O)C(=O)c3cc4ccccc4o3)CC2)cc1	none (no result: OX1R antag-1, OX1R antag-2, CHO parental Ca)
Cc1cccc2cc(C#N)c(NCc3ccccc3)nc12	none
Clc1ccc2nc3c4ccccc4cnn3c2c1	OX1R antag-2 69.1
CCCN1CCCCC(NC(=O)c2ccc(Cl)cc2Cl)C1=O (centres undefined)	none (no result: OX1R antag-1, OX1R antag-2, CHO parental Ca)
Cc1ccc(C(=O)OC(C(=O)O)C(OC(=O)c2ccc(C)cc2)C(=O)O)cc1 (centres undefined)	none
CCO[C@@H]1OC(C(=O)NCc2ccccc2)=C[C@H](c2csc3ccccc23)[C@H]1CCCO	TAAR1 antagonist 54
CC(=O)N(CCc1ccccc1)Cc1cc2ccc(C)c(C)c2[nH]c1=O	TAAR1 agonist 41
O=C(O)c1ccc(S(=O)(=O)c2ccc([N+](=O)[O-])cc2[N+](=O)[O-])cc1	OX1R antag-2 56.8
O=C(NCc1ccccn1)c1cc(-c2ccc(-c3ccccc3)cc2)nc2ccccc12	TAAR1 antagonist 51
CN(C)Cc1c(O)ccc2cc(-c3nc4ccccc4n3C)c(=O)oc12	OX1R antag-2 43
COc1cccc(Cn2nnc(C(=O)Nc3cc(Cl)ccc3OC)c2N)c1	OX1R antag-2 42, CHO parental Ca 30
CC(NC(=O)Nc1ccc([N+](=O)[O-])cc1)C(c1ccccc1)N1CCOCC1 (centres undefined)	TAAR1 agonist 48.9
C=CCSc1cc(C)nc2c(-c3ccccc3)cnn12	none
O=C(N/N=C/c1cn(-c2cccs2)nc1-c1ccccc1)c1ccc(O)cc1	OX1R antag-2 65
Cc1c(NC(=O)C2CCCN2S(=O)(=O)c2cccc3nsnc23)cccc1C(=O)O (centres undefined)	OX1R antag-2 48.2
Cc1cccn2c(=O)c3cc(C(=O)NCc4ccco4)c(=N)n(CCOCCO)c3nc12	OX1R antag-2 44 (no result: TAAR1 antagonist, TAAR1 agonist)
C=CCc1cccc(CNc2cnc3ccccc3c2)c1O	CHO parental Ca 72.3
O=C(COC(=O)c1ccc([N+](=O)[O-])o1)NCc1ccccc1	none
CCN1C(=O)CC(C(=O)Nc2ccc(F)cc2)SC1=Nc1ccc2c(c1)OCO2 (centres undefined)	TAAR1 antagonist 52
Cc1cccc2sc(N(CCCN(C)C)C(=O)c3ccc(S(=O)(=O)N4CCc5ccccc5C4)cc3)nc12	TAAR1 agonist 39
O=C(O)c1ccc(-n2c(/C=C/c3ccccc3)nc3ccccc3c2=O)cc1	OX1R antag-2 37.4
CC(=O)c1cccc(NC(=O)C2CCCN(S(=O)(=O)c3cccc4cccnc34)C2)c1 (centres undefined)	OX1R antag-2 55.0, TAAR1 antagonist 51.8
COC(=O)C1=C(C)N(Cc2ccccc2)C(=NCCc2c[nH]c3ccccc23)N[C@H]1c1cccc(C(F)(F)F)c1	OX1R antag-1 67.4 (no result: TAAR1 antagonist, TAAR1 agonist)
CCOC(=O)C1CCN(c2ccc([N+](=O)[O-])cc2S(=O)(=O)N2CCOCC2)CC1	none
Cc1ccccc1OCCC(=O)OCC(=O)c1c(N)n(CC(C)C)c(=O)n(C)c1=O	CHO parental Ca 46
CCn1c(Cn2nnc(-c3ccccc3)n2)nnc1SCC(=O)Nc1cccc(C)c1C	OX1R antag-2 76.7
Cc1nc(-c2ccccc2)sc1C(=O)Nc1ccccc1F	none
Cc1nnc(N/N=C/c2cc([N+](=O)[O-])c(N3CCC(C)CC3)cc2N2CCC(C)CC2)n1N	OX1R antag-2 145.8
O=C(Nc1nc(-c2ccccc2)cs1)c1ccc2c(=O)n3c(nc2c1)CCCCC3	OX1R antag-2 51, TAAR1 antagonist 59
FC(F)(F)Oc1ccccc1C(c1nnnn1-c1ccc2c(c1)OCCO2)N1CCN(C/C=C/c2ccccc2)CC1 (centres undefined)	none (no result: OX1R antag-1, OX1R antag-2, CHO parental Ca)
COc1ccccc1CCn1cnc(-c2cccc(Br)c2)c1CC(C)C	none (no result: OX1R antag-1, OX1R antag-2, CHO parental Ca)
O=C(CN1C(=O)NC2(CCCC2)C1=O)NCCN1C(=O)S/C(=C\c2ccccc2F)C1=O	OX1R antag-2 51
Cc1ccc(CNC(=O)Nc2ccc3c(c2)N(C)C(=O)CS3)cc1	none
Cc1cccnc1NC(=O)Nc1cccc2ccccc12	OX1R antag-2 45
S=C(NCCCCN(Cc1ccc(Cl)cc1)c1ccc(Br)cn1)NCCCc1cnc[nH]1	TAAR1 agonist 38 (no result: OX1R antag-1, OX1R antag-2, CHO parental Ca)
COc1ccc([C@@H]2CC=C(C(=O)O)[C@H](c3cccc(Cl)c3)N2S(=O)(=O)c2ccc(Cl)cc2)cc1	OX1R antag-2 62
Cc1cccc(NC(=O)COC(=O)c2cc3ccccc3oc2=O)c1	none
CCN(CC)c1ccc(-c2nnc(SCC(=O)N(CCOC)c3c(N)n(CC(C)C)c(=O)[nH]c3=O)o2)cc1	OX1R antag-2 57
COc1ccc(C(=O)CSc2nnc(Cn3cnc4ccccc43)o2)cc1	CHO parental Ca 38
CC(C)(C#N)NC(=O)C1CCCN1S(=O)(=O)c1ccc2ccccc2c1 (centres undefined)	none
COc1ccc2oc(=O)c(C(=O)NCC3CCCO3)cc2c1 (centres undefined)	OX1R antag-2 61
COCCCNC(=O)CN(c1cc(OC)ccc1OC)S(=O)(=O)c1ccccc1	none
N=C(N)c1ccc(/C=C/c2ccc(C(=N)N)cc2O)cc1	OX1R antag-2 46
CCn1c2ccccc2c2cc(CN3CCN(S(C)(=O)=O)CC3)ccc21	none
COc1cc(Br)cc2cc(C(=O)NCC3CCCO3)c(=O)oc12 (centres undefined)	none
COc1ccc(-n2nc(C(=O)NCC(=O)N3CCN(c4ccccn4)CC3)c3ccccc3c2=O)cc1	none
CCOC(=O)[C@@H]1CSCCS(=O)(=O)N1C(=O)[C@H](CCSC)NC(=O)OC(C)(C)C	none (no result: OX1R antag-1, OX1R antag-2, CHO parental Ca)
